Test results taken from ChEMBL document CHEMBL5058577, “EUbOPEN Chemogenomics Library 2 (Multiplex)” (2022).

System: Fibroblast
Assay: Multiplex assay against human fibroblast
Type: toxicity, cell-based
Procedure, shortened: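 Phenotypes for tubulin, mitochondrial mass and membrane permeability are expressed as per cents of healthy-nucleus cells. Cells were stained live at seeding with Hoechst33342, BioTracker Green Microtubule Cytoskeleton Dye, MitoTracker Red and Annexin V Alexa Fluor 680, then imaged after compound addition on a CQ1 microscope at 37°C and 5% CO2. Machine-learning gating in CellPathfinder separated Hoechst high-intensity objects from normal cells, divided normal cells by nuclear state (healthy, pyknosed, fragmented) and divided pyknosed cells into mitotic or apoptotic.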

[1] = 12 h, 1 µM, compound concentration 1 uM, replicate 1
[2] = 12 h, 1 µM, compound concentration 1 uM, replicate 2
[3] = 12 h, 10 µM, compound concentration 10 uM, replicate 1
[4] = 12 h, 10 µM, compound concentration 10 uM, replicate 2
[5] = 24 h, 1 µM, compound concentration 1 uM, replicate 1
[6] = 24 h, 1 µM, compound concentration 1 uM, replicate 2
[7] = 24 h, 10 µM, compound concentration 10 uM, replicate 1
[8] = 24 h, 10 µM, compound concentration 10 uM, replicate 2
[9] = 48 h, 1 µM, compound concentration 1 uM, replicate 1
[10] = 48 h, 1 µM, compound concentration 1 uM, replicate 2
[11] = 48 h, 10 µM, compound concentration 10 uM, replicate 1
[12] = 48 h, 10 µM, compound concentration 10 uM, replicate 2

## CC(C)(C)c1ccc(CSc2cnn(C(C)(C)C)c(=O)c2Cl)cc1 [PYRIDABEN]
[1]
  Population Apoptotic (%): 46%
  Population Fragmented Nuclei (%): 15%
  Population Healthy Nuclei (%): 66%
  Population Hoechst High Intensity Objects (%): 1%
  Population Membrane Permeable-Phenotype (%): 3%
  Population Mitochondria Different-Phenotype (%): 1%
  Population Mitotic Cells (%): 53%
  Population Normal (%): 98%
  Population Pyknosed Nuclei (%): 17%
  Population Tubulin-Different-Phenotype (%): 28%
  Total Cell Count: 148
[2]
  Population Apoptotic (%): 44%
  Population Fragmented Nuclei (%): 27%
  Population Healthy Nuclei (%): 47%
  Population Hoechst High Intensity Objects (%): 4%
  Population Membrane Permeable-Phenotype (%): 12%
  Population Mitochondria Different-Phenotype (%): 7%
  Population Mitotic Cells (%): 55%
  Population Normal (%): 95%
  Population Pyknosed Nuclei (%): 25%
  Population Tubulin-Different-Phenotype (%): 57%
  Total Cell Count: 142
[3]
  Population Apoptotic (%): 25%
  Population Fragmented Nuclei (%): 11%
  Population Healthy Nuclei (%): 68%
  Population Hoechst High Intensity Objects (%): 4%
  Population Membrane Permeable-Phenotype (%): 2%
  Population Mitochondria Different-Phenotype (%): 5%
  Population Mitotic Cells (%): 74%
  Population Normal (%): 95%
  Population Pyknosed Nuclei (%): 20%
  Population Tubulin-Different-Phenotype (%): 35%
  Total Cell Count: 139
[4]
  Population Apoptotic (%): 47%
  Population Fragmented Nuclei (%): 25%
  Population Healthy Nuclei (%): 49%
  Population Hoechst High Intensity Objects (%): 1%
  Population Membrane Permeable-Phenotype (%): 12%
  Population Mitochondria Different-Phenotype (%): 4%
  Population Mitotic Cells (%): 52%
  Population Normal (%): 98%
  Population Pyknosed Nuclei (%): 25%
  Population Tubulin-Different-Phenotype (%): 54%
  Total Cell Count: 136
[5]
  Population Apoptotic (%): 35%
  Population Fragmented Nuclei (%): 17%
  Population Healthy Nuclei (%): 71%
  Population Hoechst High Intensity Objects (%): 0%
  Population Membrane Permeable-Phenotype (%): 0%
  Population Mitochondria Different-Phenotype (%): 2%
  Population Mitotic Cells (%): 64%
  Population Normal (%): 99%
  Population Pyknosed Nuclei (%): 11%
  Population Tubulin-Different-Phenotype (%): 20%
  Total Cell Count: 148
[6]
  Population Apoptotic (%): 36%
  Population Fragmented Nuclei (%): 30%
  Population Healthy Nuclei (%): 48%
  Population Hoechst High Intensity Objects (%): 4%
  Population Membrane Permeable-Phenotype (%): 7%
  Population Mitochondria Different-Phenotype (%): 8%
  Population Mitotic Cells (%): 63%
  Population Normal (%): 95%
  Population Pyknosed Nuclei (%): 21%
  Population Tubulin-Different-Phenotype (%): 50%
[7]
  Population Apoptotic (%): 56%
  Population Fragmented Nuclei (%): 13%
  Population Healthy Nuclei (%): 62%
  Population Hoechst High Intensity Objects (%): 2%
  Population Membrane Permeable-Phenotype (%): 1%
  Population Mitochondria Different-Phenotype (%): 7%
  Population Mitotic Cells (%): 43%
  Population Normal (%): 97%
  Population Pyknosed Nuclei (%): 23%
  Population Tubulin-Different-Phenotype (%): 40%
  Total Cell Count: 139
[8]
  Population Apoptotic (%): 54%
  Population Fragmented Nuclei (%): 28%
  Population Healthy Nuclei (%): 48%
  Population Hoechst High Intensity Objects (%): 0%
  Population Membrane Permeable-Phenotype (%): 9%
  Population Mitochondria Different-Phenotype (%): 9%
  Population Mitotic Cells (%): 45%
  Population Normal (%): 99%
  Population Pyknosed Nuclei (%): 22%
  Population Tubulin-Different-Phenotype (%): 53%
  Total Cell Count: 136
[9]
  Population Apoptotic (%): 50%
  Population Fragmented Nuclei (%): 27%
  Population Healthy Nuclei (%): 62%
  Population Hoechst High Intensity Objects (%): 1%
  Population Membrane Permeable-Phenotype (%): 0%
  Population Mitochondria Different-Phenotype (%): 4%
  Population Mitotic Cells (%): 50%
  Population Normal (%): 98%
  Population Pyknosed Nuclei (%): 9%
  Population Tubulin-Different-Phenotype (%): 28%
  Total Cell Count: 164
[10]
  Population Apoptotic (%): 45%
  Population Fragmented Nuclei (%): 43%
  Population Healthy Nuclei (%): 41%
  Population Hoechst High Intensity Objects (%): 4%
  Population Membrane Permeable-Phenotype (%): 6%
  Population Mitochondria Different-Phenotype (%): 15%
  Population Mitotic Cells (%): 54%
  Population Normal (%): 95%
  Population Pyknosed Nuclei (%): 15%
  Population Tubulin-Different-Phenotype (%): 63%
  Total Cell Count: 153
[11]
  Population Apoptotic (%): 72%
  Population Fragmented Nuclei (%): 19%
  Population Healthy Nuclei (%): 62%
  Population Hoechst High Intensity Objects (%): 4%
  Population Membrane Permeable-Phenotype (%): 0%
  Population Mitochondria Different-Phenotype (%): 8%
  Population Mitotic Cells (%): 28%
  Population Normal (%): 95%
  Population Pyknosed Nuclei (%): 18%
  Population Tubulin-Different-Phenotype (%): 49%
  Total Cell Count: 143
[12]
  Population Apoptotic (%): 63%
  Population Fragmented Nuclei (%): 36%
  Population Healthy Nuclei (%): 48%
  Population Hoechst High Intensity Objects (%): 5%
  Population Membrane Permeable-Phenotype (%): 8%
  Population Mitochondria Different-Phenotype (%): 10%
  Population Mitotic Cells (%): 36%
  Population Normal (%): 94%
  Population Pyknosed Nuclei (%): 15%
  Population Tubulin-Different-Phenotype (%): 58%
  Total Cell Count: 131

## COc1cc(C(=O)N2CC[C@@H](O)[C@@H](N)C2)cc2nc(-c3cc4ccccc4n3CC3CC3)n(C)c12.Cl
[1]
  Population Apoptotic (%): 21%
  Population Fragmented Nuclei (%): 25%
  Population Healthy Nuclei (%): 62%
  Population Hoechst High Intensity Objects (%): 2%
  Population Membrane Permeable-Phenotype (%): 0%
  Population Mitochondria Different-Phenotype (%): 4%
  Population Mitotic Cells (%): 78%
  Population Normal (%): 97%
  Population Pyknosed Nuclei (%): 12%
  Population Tubulin-Different-Phenotype (%): 55%
  Total Cell Count: 160
[2]
  Population Apoptotic (%): 48%
  Population Fragmented Nuclei (%): 24%
  Population Healthy Nuclei (%): 44%
  Population Hoechst High Intensity Objects (%): 3%
  Population Membrane Permeable-Phenotype (%): 10%
  Population Mitochondria Different-Phenotype (%): 14%
  Population Mitotic Cells (%): 51%
  Population Normal (%): 96%
  Population Pyknosed Nuclei (%): 31%
  Population Tubulin-Different-Phenotype (%): 69%
  Total Cell Count: 130
[3]
  Population Apoptotic (%): 60%
  Population Fragmented Nuclei (%): 22%
  Population Healthy Nuclei (%): 57%
  Population Hoechst High Intensity Objects (%): 6%
  Population Membrane Permeable-Phenotype (%): 0%
  Population Mitochondria Different-Phenotype (%): 34%
  Population Mitotic Cells (%): 40%
  Population Normal (%): 93%
  Population Pyknosed Nuclei (%): 19%
  Population Tubulin-Different-Phenotype (%): 97%
  Total Cell Count: 271
[4]
  Population Apoptotic (%): 48%
  Population Fragmented Nuclei (%): 30%
  Population Healthy Nuclei (%): 44%
  Population Hoechst High Intensity Objects (%): 10%
  Population Membrane Permeable-Phenotype (%): 2%
  Population Mitochondria Different-Phenotype (%): 25%
  Population Mitotic Cells (%): 51%
  Population Normal (%): 89%
  Population Pyknosed Nuclei (%): 25%
  Population Tubulin-Different-Phenotype (%): 92%
  Total Cell Count: 179
[5]
  Population Apoptotic (%): 55%
  Population Fragmented Nuclei (%): 24%
  Population Healthy Nuclei (%): 62%
  Population Hoechst High Intensity Objects (%): 3%
  Population Membrane Permeable-Phenotype (%): 0%
  Population Mitochondria Different-Phenotype (%): 5%
  Population Mitotic Cells (%): 45%
  Population Normal (%): 96%
  Population Pyknosed Nuclei (%): 13%
  Population Tubulin-Different-Phenotype (%): 51%
  Total Cell Count: 158
[6]
  Population Apoptotic (%): 60%
  Population Fragmented Nuclei (%): 31%
  Population Healthy Nuclei (%): 36%
  Population Hoechst High Intensity Objects (%): 4%
  Population Membrane Permeable-Phenotype (%): 4%
  Population Mitochondria Different-Phenotype (%): 20%
  Population Mitotic Cells (%): 39%
  Population Normal (%): 95%
  Population Pyknosed Nuclei (%): 31%
  Population Tubulin-Different-Phenotype (%): 79%
  Total Cell Count: 125
[7]
  Population Apoptotic (%): 73%
  Population Fragmented Nuclei (%): 15%
  Population Healthy Nuclei (%): 68%
  Population Hoechst High Intensity Objects (%): 7%
  Population Membrane Permeable-Phenotype (%): 0%
  Population Mitochondria Different-Phenotype (%): 55%
  Population Mitotic Cells (%): 26%
  Population Normal (%): 92%
  Population Pyknosed Nuclei (%): 16%
  Population Tubulin-Different-Phenotype (%): 94%
  Total Cell Count: 274
[8]
  Population Apoptotic (%): 62%
  Population Fragmented Nuclei (%): 27%
  Population Healthy Nuclei (%): 54%
  Population Hoechst High Intensity Objects (%): 5%
  Population Membrane Permeable-Phenotype (%): 3%
  Population Mitochondria Different-Phenotype (%): 41%
  Population Mitotic Cells (%): 37%
  Population Normal (%): 94%
  Population Pyknosed Nuclei (%): 17%
  Population Tubulin-Different-Phenotype (%): 92%
  Total Cell Count: 174
[9]
  Population Apoptotic (%): 80%
  Population Fragmented Nuclei (%): 22%
  Population Healthy Nuclei (%): 67%
  Population Hoechst High Intensity Objects (%): 6%
  Population Membrane Permeable-Phenotype (%): 0%
  Population Mitochondria Different-Phenotype (%): 8%
  Population Mitotic Cells (%): 20%
  Population Normal (%): 93%
  Population Pyknosed Nuclei (%): 10%
  Population Tubulin-Different-Phenotype (%): 44%
  Total Cell Count: 161
[10]
  Population Apoptotic (%): 64%
  Population Fragmented Nuclei (%): 38%
  Population Healthy Nuclei (%): 41%
  Population Hoechst High Intensity Objects (%): 1%
  Population Membrane Permeable-Phenotype (%): 3%
  Population Mitochondria Different-Phenotype (%): 16%
  Population Mitotic Cells (%): 35%
  Population Normal (%): 98%
  Population Pyknosed Nuclei (%): 20%
  Population Tubulin-Different-Phenotype (%): 80%
  Total Cell Count: 153
[11]
  Population Apoptotic (%): 86%
  Population Fragmented Nuclei (%): 20%
  Population Healthy Nuclei (%): 64%
  Population Hoechst High Intensity Objects (%): 8%
  Population Membrane Permeable-Phenotype (%): 0%
  Population Mitochondria Different-Phenotype (%): 62%
  Population Mitotic Cells (%): 13%
  Population Normal (%): 91%
  Population Pyknosed Nuclei (%): 15%
  Population Tubulin-Different-Phenotype (%): 94%
  Total Cell Count: 256
[12]
  Population Fragmented Nuclei (%): 32%
  Population Healthy Nuclei (%): 55%
  Population Hoechst High Intensity Objects (%): 4%
  Population Mitochondria Different-Phenotype (%): 36%
  Population Normal (%): 95%
  Population Pyknosed Nuclei (%): 11%
  Total Cell Count: 193
